From ChEMBL document CHEMBL4480420, “Specificity of extended O-aryloxycarbonyl hydroxamates as inhibitors of a class C β-lactamase” (Bioorg Med Chem, 2019)

Columns and labels:
[1] = target: Beta-lactamase (Enterobacter cloacae) (UniProt P05364); assay: Irreversible inhibition of Enterobacter cloacae P99 beta-lactamase assessed as second-order rate constant for enzyme-inhibitor complex using cephalothin as substrate by spectrophotometric analysis
Outline: (§1)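 Reactions ran at 25 °C in 20 mM MOPS, pH 7.5, with 0.1% BSA. Time courses: aliquots taken into 300 µM cephalothin, initial rates read at 270 nm. Titrations: 150 nM enzyme with 0–2.0 µM inhibitor, run to completion. Both datasets were fitted together to an acylation/partition scheme, k2 fixed at 100 s⁻¹. k_i = k1/(1 + k2/k3).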

[2] = target: Beta-lactamase (Enterobacter cloacae) (UniProt P05364); assay: Irreversible inhibition of Enterobacter cloacae P99 beta-lactamase assessed as ratio of K2/K3 using cephalothin as substrate by spectrophotometric analysis; outline: as §1
[3] = target: Beta-lactamase (Enterobacter cloacae, UniProt P05364); assay: Irreversible inhibition of Enterobacter cloacae P99 beta-lactamase using cephalothin as substrate by spectrophotometric analysis
Beta-lactamase, sequence (P05364 whole entry): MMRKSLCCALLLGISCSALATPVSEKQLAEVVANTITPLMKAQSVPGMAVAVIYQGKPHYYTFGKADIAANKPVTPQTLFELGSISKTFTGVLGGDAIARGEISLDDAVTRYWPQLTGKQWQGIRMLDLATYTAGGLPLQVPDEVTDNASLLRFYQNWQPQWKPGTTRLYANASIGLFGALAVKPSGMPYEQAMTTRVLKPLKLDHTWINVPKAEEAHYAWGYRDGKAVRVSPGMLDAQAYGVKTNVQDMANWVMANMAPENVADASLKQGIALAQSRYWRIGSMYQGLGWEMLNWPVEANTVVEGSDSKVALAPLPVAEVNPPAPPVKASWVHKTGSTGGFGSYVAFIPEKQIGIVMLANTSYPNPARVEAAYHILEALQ
Outline: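 P99 class C β-lactamase (stock concentration by A280, ε 7.1 x 10⁴ M⁻¹cm⁻¹) incubated with inhibitor in 20 mM MOPS pH 7.5, 0.1% BSA, 25 °C. Aliquots diluted 1:50 into 300 μM cephalothin; initial rates followed at 270 nm over time. Titration: 150 nM enzyme with 0–2.0 μM inhibitor to end-point. Time-course and titration data fitted jointly to Scheme 2, k2 fixed at 100 s⁻¹, giving k1, k2/k3 and k_i.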

[4] = target: Beta-lactamase (Enterobacter cloacae) (UniProt P05364); assay: Binding affinity to Enterobacter cloacae P99 beta-lactamase assessed as increase in molecular weight of enzyme-compound complex by mass-spectra analysis (reference value: 39192 Da)
Outline: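 P99 enzyme was analysed by electrospray MS before and after inactivation. Protein was precipitated with trichloroacetic acid, then the precipitate was washed and dried before analysis.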

Beta-lactamase (Enterobacter cloacae), sequence (P05364 21-381 limits assumed): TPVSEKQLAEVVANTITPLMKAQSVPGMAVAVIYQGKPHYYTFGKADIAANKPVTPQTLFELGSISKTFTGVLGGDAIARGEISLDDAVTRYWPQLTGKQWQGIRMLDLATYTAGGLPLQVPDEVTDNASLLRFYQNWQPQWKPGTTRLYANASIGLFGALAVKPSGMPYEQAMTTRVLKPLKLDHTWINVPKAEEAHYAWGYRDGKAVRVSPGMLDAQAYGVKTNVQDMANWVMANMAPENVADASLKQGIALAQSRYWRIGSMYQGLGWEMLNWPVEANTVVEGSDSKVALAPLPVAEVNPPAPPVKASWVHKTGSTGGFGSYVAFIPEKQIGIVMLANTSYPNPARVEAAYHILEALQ

K [1] | Ratio [2] | second-order inactivation rate constant (k_i) [3] | Activity [4] | SMILES | second-order inactivation rate constant (k i) [3]
3.5 ×10⁴ /M/s | 1.25 | 1.6 ×10⁴ /M/s | – | N[C@H](CCCOC(=O)NOC(=O)Oc1ccccc1)C(=O)O | –
3.7 ×10⁴ /M/s | 25 | 1.4 ×10³ /M/s | 26 Da | O=C(NOC(=O)Oc1ccccc1)OCCc1ccccc1 | –
6.1 ×10³ /M/s | 2 | 2 ×10³ /M/s | – | O=C(NOC(=O)Oc1ccccc1)OCc1ccccc1 | –
3.6 ×10³ /M/s | 2.4 | 1.1 ×10³ /M/s | 185 Da | CCCCOC(=O)NOC(=O)Oc1ccccc1 | –
2.8 ×10⁴ /M/s | 2.3 | 8.5 ×10³ /M/s | 26 Da | O=C(O)CCCCOC(=O)NOC(=O)Oc1ccccc1 | –

SMILES | K [1] | Ratio [2] | second-order inactivation rate constant (k_i) [3] | Activity [4] | second-order inactivation rate constant (k i) [3]
N[C@H](Cc1ccc(OC(=O)NOC(=O)Oc2ccccc2)cc1)C(=O)O | 360 M⁻¹ s⁻¹ | < 1 | – | 26 Da | 180 to 360 M⁻¹ s⁻¹
